Hits are enriched below; roughly 2.3% of the tested compounds scored in any of these assays.
T cruzi inh – T. cruzi replication inhibition; T. cruzi beta-gal in NIH3T3, luminescence, 90 h; inhibition, % (test concentration not listed); hit rate 1.4% among 300,000; AID 1885;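 active = mean inhibition across valid replicates above about 55%, limit read from the data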;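 note: signal also drops with host cell toxicity which is not excluded here; 0% = plate median of DMSO wells and 100% = zero luminescence signal; higher percent means less beta-gal luminescence so fewer parasites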
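Test system: β-gal T. cruzi (Tulahuen C4) inside NIH/3T3 cells / Quantity: 5,000 cells/well / Measured by: luminescence from GalScreen with 0.05% NP40, read after 60 min / Medium: DMEM plus 2% FBS / Measure: parasite load inhibition, % / Reagent: Tulahuen C4 trypomastigotes, 5000/well / Schedule: co-culture of at least 90 h after 3 h attachment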
Beta cell apopt – beta cell apoptosis inhibition | INS-1E cytokine-induced death, ATP luminescence, 48 h; percent of positive-control rescue, neutral wells zero | protection from apoptosis, % (concentration not given with the values) | hit rate 0.8% among 300,000 | AID 435005;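 active = Every replicate reaches about 75%, or at least half do and their mean reaches it too, limit read from the data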;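 note: 0% = cytokine-treated negative control wells and 100% = positive control rescue; higher means more ATP so stronger rescue from cytokine killing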
Bfl-1 A1 inh – inhibitors of the anti-apoptotic protein A1, read as caspase activation; MEF A1-2A-BIM cells, Caspase-Glo 3/7 luminescence, 3 h; percent of clofoctol response, vehicle zero; caspase activation, % (no concentration beside the values); hit rate 0.066% among 330,000;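 active = over half of replicate activation scores above 10%, or exactly half above 10 with the replicate mean above 10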
HIF act – HIF pathway transcriptional activation | U2OS HRE-luciferase reporter, luminescence; normalized: DMSO 0%, desferrioxamine 100% | activation, % at 7.5 µM (by protocol) | hit rate 0.32% among 300,000;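 active = mean activation of at least 10% of the iron chelator positive control signal, with at least half of replicates also reaching 10%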
KLF5 inhibitor – kruppel-like factor 5 inhibition. DLD-1 KLF5 promoter-luciferase reporter, luminescence. inhibition, % at 5 µM. hit rate 0.23% among 290,000. AID 1700;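 active = inhibition above a per-plate limit of that plate's mean compound inhibition plus 3 SD, cut at about 60% in these data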;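 note: 0% = DMSO wells and 100% = LY294002 at 200 µM; higher means less KLF5 promoter-driven luciferase light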
* = called active by the depositor; ? = inconclusive; · = no result shown.

SMILES	T cruzi inh	Beta cell apopt	Bfl-1 A1 inh	HIF act	KLF5 inhibitor
CC(=O)/C=C/n1c(=S)oc2ccccc21	21.5	99.6*	1.6	-5.2	-44.7
Cc1cccc(N2CCN(c3cccc(C)c3)C2c2cccnc2)c1	65.5*	·	-0.5	0.8	2.2
COc1ccccc1-c1cc(C(F)(F)F)nc(S(=O)(=O)CCCC(=O)N2CCOCC2)n1	-16.5	-9.3	6.1*	15.3*	-37.4
O=C(Cn1cnc2ccccc21)Nc1cccc(S(=O)(=O)N2CCCC2)c1	·	15.8	1.6	·	·
CCC(C)Sc1nnc(NS(=O)(=O)Cc2ccccc2)s1 (centres undefined)	-1.5	2.6	0.8	-1.4	-53.9
O=C(Nc1cccc(NC(=O)c2ccc([N+](=O)[O-])o2)c1)c1ccco1	20.7	-3.1	0.0	-0.4	-9.5
COc1ccc(NC(=S)N(CCc2ccc(OC)c(OC)c2)Cc2ccccn2)cc1	-11.7	-4.3	0.0	0.5	17.5
COCCN1CCN(c2c(C)c(C)nc3cc(-c4cccc(OC)c4)nn23)CC1	2.6	-2.9	-0.8	2.0	·
Cc1ccc(NC(=O)COC(=O)c2ccc(-n3nc(C)cc3C)cc2)c(F)c1	·	4.4	-1.3	·	·
Cc1ccc(S(=O)(=O)N2CCOCC2)cc1NC(=O)CSc1nnc(NC2CC2)s1	·	-0.9	0.3	·	·
COC(=O)C(Cc1c[nH]c2ccccc12)NC(=O)c1cccc(S(=O)(=O)N2CCCCC2)c1 (centres undefined)	·	-6.7	-0.9	·	·
COc1ccc(C)cc1-n1nnnc1SC(C)C(=O)NC1CCCC1 (centres undefined)	·	4.2	0.0	·	·
CCCCN=C(Nc1ccc(Cl)cc1)c1cccnc1	-8.4	-5.9	-1.2	-0.3	-11.4
O=C(c1cc(-c2cccc(O)c2)on1)N1CCN(C(c2ccccc2)c2ccccc2)CC1	25.4	80.8*	?	-0.6	-17.2
CCc1ccc(NC(=O)CSc2ccc(-c3ccccn3)nn2)cc1	?	86.4*	-0.1	12.6*	-23.6
Cc1ccsc1C(=O)OCC(=O)c1cc(C)n(C)c1C	·	4.2	-13.1	·	·
COc1ccc(CCN(C)CCC(=O)Nc2ccc(C)cc2)cc1OC	58.6*	3.3	0.5	-0.3	-52.9
CC1(CCc2ccccc2)NC(=O)N(CC(=O)N2CCCCCC2)C1=O (centres undefined)	-4.5	1.1	-0.7	0.1	·
O=C(CCNC(=O)c1ccccc1Cl)Nc1nc(-c2ccc3ccccc3c2)cs1	55.9*	1.7	0.5	0.0	-22.6
COc1cc(N/N=C/c2ccccc2O)ncn1	-6.8	87.5*	-5.2	10.1*	-23.6
O=C(NNc1nc2ccc(F)cc2s1)c1cccc(F)c1	66.9*	48.5	-9.7	2.0	-62.5
CC(C)(C)OC(=O)N[C@@H](Cc1ccccc1)c1nnc(S(=O)(=O)Cc2ccccc2)o1	·	48.9	1.9	·	-2.4
COc1ccc(C(=O)/C=C/C(=O)N(Cc2ccccc2OC)C(C(=O)NC2CCCCC2)c2ccncc2)c(O)c1 (centres undefined)	22.9	7.2	1.5	0.4	-12.9
Cc1cc2c(Nc3ccccc3)ncnc2s1	-12.9	1.5	0.4	0.3	-19.0
Cc1ccc(S(=O)(=O)/N=C2\C=C(Nc3cccc(C(=O)O)c3)C(=O)c3ccccc32)cc1	7.1	21.0	0.0	1.6	-54.2
SMILES	T cruzi inh	Beta cell apopt	Bfl-1 A1 inh	HIF act	KLF5 inhibitor
COc1cc(NC(=O)CCC(=O)c2cccs2)cc(OC)c1	-2.4	1.2	-0.1	0.3	0.1
Cc1oc(-c2cccc(Cl)c2)nc1CN1CCCC(C(=O)NCCCN2CCOCC2)C1 (centres undefined)	62.6*	1.4	0.0	0.3	-23.6
CC(C)c1ccc(NC(=O)COc2ccccn2)cc1	55.8*	0.2	0.1	1.4	-78.6
CCOC(=O)c1nc2nc(-c3cccs3)cc(C(F)(F)F)n2n1	3.9	-11.6	0.0	-0.2	3.0
COC(=O)c1ccccc1NC(=O)CSc1nnnn1CC(=O)O	-9.1	-8.2	-0.8	-0.3	-10.1
COc1ccc(O)c(C(=O)c2cnn(-c3ccccn3)c2)c1	-6.9	-2.6	-0.6	1.3	-22.3
CSc1nc(N)nc2c1ncn2CC(=O)Nc1ccc(C)c(C)c1	·	21.2	-0.6	·	·
CCOC(=O)c1cnc(-n2nc(C)cc2C)nc1Nc1ccc(C)cc1	10.3	·	·	1.0	-7.9
CCC1CCc2sc(C(=O)NC3CCN(Cc4ccccc4)CC3)cc2C1 (centres undefined)	60.2*	3.6	-0.5	0.3	·
CCOC(=O)C(C(=O)OCC)c1cc(Br)c2noc3c2c1C(=O)c1ccccc1-3	64.7*	32.8	10.5*	3.2	0.6
CCOC(=O)c1cnc(-n2nc(C)cc2C)nc1Nc1ccc(N(C)C)cc1	62.5*	108.7*	-0.4	0.3	-16.4
CCN(C1CCCCC1)S(=O)(=O)c1ccc(S(=O)(=O)NCc2ccncc2)cc1	-36.1	102.6*	-0.8	0.3	-6.0

Compound activity deposited in PubChem BioAssay by several laboratories.
